Laboratory results as given in ChEMBL document CHEMBL1151794, “Synthesis and pharmacological evaluation of bis-3-(3,4-dichlorophenyl)acrylamide derivatives as glycogen phosphorylase inhibitors” (Bioorg Med Chem, 2008).

Legend:
[1] = biological target: T1, Glycogen phosphorylase, liver form (Homo sapiens, UniProt P06737); assay: Inhibition of human liver glycogen phosphorylase a in presence of glucose
T1 sequence (P06737 whole entry): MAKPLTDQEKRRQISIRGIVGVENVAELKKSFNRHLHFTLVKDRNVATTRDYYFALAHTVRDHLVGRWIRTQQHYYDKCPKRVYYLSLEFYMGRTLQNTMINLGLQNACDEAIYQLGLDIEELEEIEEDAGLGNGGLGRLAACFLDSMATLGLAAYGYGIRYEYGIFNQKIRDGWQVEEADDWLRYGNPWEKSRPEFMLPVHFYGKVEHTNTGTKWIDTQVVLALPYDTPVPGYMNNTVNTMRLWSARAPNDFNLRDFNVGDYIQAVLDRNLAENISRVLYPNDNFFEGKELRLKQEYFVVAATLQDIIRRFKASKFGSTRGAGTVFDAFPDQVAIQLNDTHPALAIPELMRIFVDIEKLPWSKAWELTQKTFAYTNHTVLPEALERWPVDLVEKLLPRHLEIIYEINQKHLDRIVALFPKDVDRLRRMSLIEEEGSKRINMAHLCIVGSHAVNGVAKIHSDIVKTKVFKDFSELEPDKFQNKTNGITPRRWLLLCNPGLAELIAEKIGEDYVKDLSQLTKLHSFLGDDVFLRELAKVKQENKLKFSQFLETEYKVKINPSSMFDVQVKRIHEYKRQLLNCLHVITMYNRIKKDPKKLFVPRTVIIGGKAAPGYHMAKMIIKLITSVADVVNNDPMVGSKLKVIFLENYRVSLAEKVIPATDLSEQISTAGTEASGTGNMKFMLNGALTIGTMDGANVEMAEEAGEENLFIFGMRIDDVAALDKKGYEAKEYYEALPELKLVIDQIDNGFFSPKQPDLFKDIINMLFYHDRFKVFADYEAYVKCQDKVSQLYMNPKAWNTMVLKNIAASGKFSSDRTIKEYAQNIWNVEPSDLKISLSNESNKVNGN
How it was run: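 Recombinant human liver GPa assayed in the forward direction by NADPH formation, coupled through phosphoglucomutase (77 U/L) and glucose-6-phosphate dehydrogenase (385 U/L). Conditions: pH 6.8 phosphate buffer with 45 mM KH2PO4, β-NADP, glucose 1,6-bisphosphate, 0.24% glycogen and 10.85 mM glucose. Compounds were added in DMSO before the enzyme; DMSO served as blank and caffeine as positive control. Enzyme addition started the reaction; IC50 was derived by logistic regression.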

[2] = biological target: T1, Glycogen phosphorylase, liver form; assay: Inhibition of human liver glycogen phosphorylase a in absence of glucose
[3] = biological target: T2, Glycogen phosphorylase, liver form (Homo sapiens) (UniProt P06737); assay: Inhibition of human liver glycogen phosphorylase a in absence of glucose at 10 uM
T2 sequence (whole entry): T1 sequence (P06737 whole entry)

Row | SMILES | IC50 [1] [nM] | IC50 [2] [nM] | inhibition [3] [%]
1 | O=C(/C=C/c1ccc(Cl)c(Cl)c1)NCCCCNC(=O)/C=C/c1ccc(Cl)c(Cl)c1 | 43 | 420 | 
2 | O=C(/C=C/c1ccc(Cl)c(Cl)c1)NCCS(=O)(=O)CCNC(=O)/C=C/c1ccc(Cl)c(Cl)c1 |  | 1500 | 
3 | O=C(/C=C\c1ccc(Cl)c(Cl)c1)NCCCCCNC(=O)/C=C\c1ccc(Cl)c(Cl)c1 |  |  | 36
4 | O=C(/C=C/c1ccc(Cl)c(Cl)c1)NCCCCCCCCNC(=O)/C=C/c1ccc(Cl)c(Cl)c1 |  | 33000 | 
5 | O=C(/C=C/c1ccc(Cl)c(Cl)c1)NCCCCCCCNC(=O)/C=C/c1ccc(Cl)c(Cl)c1 |  | 11000 | 
6 | O=C(/C=C/c1ccc(Cl)c(Cl)c1)NCCSCCNC(=O)/C=C/c1ccc(Cl)c(Cl)c1 | 12 | 450 | 
7 | O=C(C#Cc1ccc(Cl)c(Cl)c1)NCCCCCNC(=O)C#Cc1ccc(Cl)c(Cl)c1 |  | 59000 | 
8 | O=C(/C=C/c1ccc(Cl)c(Cl)c1)NCCNC(=O)/C=C/c1ccc(Cl)c(Cl)c1 |  | 20000 | 
9 | O=C(/C=C/c1ccc(Cl)c(Cl)c1)NCCOCCNC(=O)/C=C/c1ccc(Cl)c(Cl)c1 | 26 | 430 | 
10 | O=C(/C=C/c1ccc(Cl)c(Cl)c1)NCC[S+]([O-])CCNC(=O)/C=C/c1ccc(Cl)c(Cl)c1 | 26 | 310 | 
11 | CCCNC(=O)/C=C/c1ccc(Cl)c(Cl)c1 |  |  | 0
12 | O=C(/C=C/c1ccc(Cl)c(Cl)c1)NCCCCCCNC(=O)/C=C/c1ccc(Cl)c(Cl)c1 |  | 18000 | 

Continued, values first:

Row | IC50 [1] [nM] | IC50 [2] [nM] | inhibition [3] [%] | SMILES
13 | 23 | 260 |  | O=C(/C=C/c1ccc(Cl)c(Cl)c1)NCCCCCNC(=O)/C=C/c1ccc(Cl)c(Cl)c1
14 |  | 45000 |  | O=C(CCc1ccc(Cl)c(Cl)c1)NCCCCCNC(=O)CCc1ccc(Cl)c(Cl)c1
15 |  | 55000 |  | O=C(/C=C/c1ccc(Cl)c(Cl)c1)NCCCNC(=O)/C=C/c1ccc(Cl)c(Cl)c1
16 |  |  | 51 | O=C(/C=C/c1ccc(Cl)c(Cl)c1)NCCNCCNC(=O)/C=C/c1ccc(Cl)c(Cl)c1
17 |  |  | 48 | CC(C)(C)OC(=O)N(CCNC(=O)/C=C/c1ccc(Cl)c(Cl)c1)CCNC(=O)/C=C/c1ccc(Cl)c(Cl)c1
